Measured values from ChEMBL document CHEMBL4622841, “Structural modifications of indolinones bearing a pyrrole moiety and discovery of a multi-kinase inhibitor with potent antitumor activity” (Bioorg Med Chem, 2020).
The source made the active and inactive calls. The calls are words filed in the database; no cut-off is given here.

Experiments:
MKN-74 [1] = experiment: Induction of apoptosis in human MKN74 cells assessed as viable cells at 1 uM incubated for 72 hrs by Annexin-V-FITC/propidium iodide staining-based flow cytometric analysis (reference value: 76.84%); format: functional; settings: MKN-74, 72 h, read-out: Activity
[2] = target: Vascular endothelial growth factor receptor 2 (Homo sapiens, UniProt P35968); experiment: Inhibition of N-terminal GST fused human VEGFR2 cytoplasmic domain (790 to 1356 (end) residues) expressed in baculovirus expression system using FAM-labeled peptide and ATP as substrate preincubated for 10 mins followed by substrate addition measured after 1 hr by mobility shift assay
[3] = target: Fibroblast growth factor receptor 1 (Homo sapiens, UniProt P11362); experiment: Inhibition of N-terminal GST fused human recombinant FGFR1 cytoplasmic domain (398 to 822 (end) residues) expressed in baculovirus expression system using FAM-labeled peptide and ATP as substrate preincubated for 10 mins followed by substrate addition measured after 1 hr by mobility shift assay
[4] = target: Proto-oncogene tyrosine-protein kinase Src (Homo sapiens, UniProt P12931); experiment: Inhibition of SRC (unknown origin) using FAM-labeled peptide and ATP as substrate preincubated for 10 mins followed by substrate addition measured after 1 hr by mobility shift assay
[5] = target: Tyrosine-protein kinase Lyn (Homo sapiens, UniProt P07948); experiment: Inhibition of LYN (unknown origin) using FAM-labeled peptide and ATP as substrate preincubated for 10 mins followed by substrate addition measured after 1 hr by mobility shift assay
[6] = target: T1, Serine/threonine-protein kinase Chk1 (Homo sapiens, UniProt O14757); experiment: Inhibition of CHK (unknown origin) using FAM-labeled peptide and ATP as substrate preincubated for 10 mins followed by substrate addition measured after 1 hr by mobility shift assay
T1 sequence (O14757 whole entry): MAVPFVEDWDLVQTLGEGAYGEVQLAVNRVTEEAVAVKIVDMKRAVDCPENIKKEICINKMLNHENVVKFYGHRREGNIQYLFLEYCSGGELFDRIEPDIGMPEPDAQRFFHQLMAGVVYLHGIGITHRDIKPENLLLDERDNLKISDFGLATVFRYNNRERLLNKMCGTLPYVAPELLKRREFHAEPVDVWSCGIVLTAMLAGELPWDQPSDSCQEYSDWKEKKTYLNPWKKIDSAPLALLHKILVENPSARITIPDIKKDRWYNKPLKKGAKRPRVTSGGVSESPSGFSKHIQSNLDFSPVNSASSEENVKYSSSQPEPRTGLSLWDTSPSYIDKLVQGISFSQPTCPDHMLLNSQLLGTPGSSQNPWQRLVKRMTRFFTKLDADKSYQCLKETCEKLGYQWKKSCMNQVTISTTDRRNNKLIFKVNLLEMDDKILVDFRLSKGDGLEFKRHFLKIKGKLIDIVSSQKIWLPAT

[7] = target: Cyclin-dependent kinase 4 (Homo sapiens, UniProt P11802); experiment: Inhibition of CDK4 (unknown origin) at 1 uM using FAM-labeled peptide and ATP as substrate preincubated for 10 mins followed by substrate addition measured after 1 hr by mobility shift assay
[8] = target: T2, Serine/threonine-protein kinase Chk1 (Homo sapiens) (UniProt O14757); experiment: Inhibition of CHK (unknown origin) at 1 uM using FAM-labeled peptide and ATP as substrate preincubated for 10 mins followed by substrate addition measured after 1 hr by mobility shift assay
T2 sequence (whole entry): T1 sequence (O14757 whole entry)

HT-29 [9] = experiment: Inhibition of colony formation in human HT-29 cells at 1 uM measured after 14 days by crystal violet staining-based assay; format: functional, cell-based
Method in brief: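 HT-29 cells exposed to compound for 14 days and colonies counted. Read-out is colony formation rate relative to vehicle, given as mean ± SEM. Significance versus the vehicle group was tested by unpaired two-tailed Student's t-test.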

MKN-74 [10] = experiment: Inhibition of colony formation in human MKN74 cells at 1 uM measured after 14 days by crystal violet staining-based assay; format: functional; settings: MKN-74, 336 h
HT-29 [11] = experiment: Induction of apoptosis in human HT-29 cells incubated for 72 hrs by Annexin-V-FITC/propidium iodide staining-based flow cytometric analysis; format: functional, cell-based
HepG2 [12] = experiment: Induction of apoptosis in human HepG2 cells incubated for 72 hrs by Annexin-V-FITC/propidium iodide staining-based flow cytometric analysis; format: functional, cell-based
HT-29 [13] = experiment: Induction of apoptosis in human HT-29 cells assessed as early apoptotic cells at 1 uM incubated for 72 hrs by Annexin-V-FITC/propidium iodide staining-based flow cytometric analysis (reference value: 3.18%); format: functional
HT-29 [14] = experiment: Induction of apoptosis in human HT-29 cells assessed as late apoptotic cells at 3 uM incubated for 72 hrs by Annexin-V-FITC/propidium iodide staining-based flow cytometric analysis (reference value: 6.12%); format: functional
MKN-74 [15] = experiment: Induction of apoptosis in human MKN74 cells assessed as late apoptotic cells at 0.3 uM incubated for 72 hrs by Annexin-V-FITC/propidium iodide staining-based flow cytometric analysis (reference value: 12.42%); format: functional
MKN-74 [16] = experiment: Induction of apoptosis in human MKN74 cells assessed as early apoptotic cells at 1 uM incubated for 72 hrs by Annexin-V-FITC/propidium iodide staining-based flow cytometric analysis (reference value: 1.98%); format: functional
MKN-74 [17] = experiment: Induction of apoptosis in human MKN74 cells assessed as early apoptotic cells at 3 uM incubated for 72 hrs by Annexin-V-FITC/propidium iodide staining-based flow cytometric analysis (reference value: 1.98%); format: functional
HepG2 [18] = experiment: Induction of apoptosis in human HepG2 cells assessed as late apoptotic cells at 0.3 uM incubated for 72 hrs by Annexin-V-FITC/propidium iodide staining-based flow cytometric analysis (reference value: 2.89%); format: functional
HepG2 [19] = experiment: Induction of apoptosis in human HepG2 cells assessed as early apoptotic cells at 1 uM incubated for 72 hrs by Annexin-V-FITC/propidium iodide staining-based flow cytometric analysis (reference value: 1.08%); format: functional
HUVEC = experiment: Induction of apoptosis in human HUVEC cells assessed as early apoptotic cells at 0.3 uM incubated for 48 hrs by Annexin-V-FITC/propidium iodide staining-based flow cytometric analysis (reference value: 3.63%); format: functional
[20] = Intrinsic clearance in human liver microsomes; format: ADME, Microsome; settings: read-out: CLH
[21] = Half life in mouse liver microsomes; format: ADME, Microsome
HT-29 [22] = experiment: Antitumor activity against human HT-29 cells xenografted in nu/nu mouse assessed as tumour growth inhibition at 100 mg/kg, po qd for 18 days and measured twice per week by vernier caliper method; format: functional; settings: HT-29, po, 432 h, read-out: TGI
[23] = Toxicity in nu/nu mouse xenografted with human HT-29 cells assessed as effect on body weight at 100 mg/kg, po qd for 18 days; format: organism-based; settings: in vivo, 432 h
Method in brief: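 Female nu/nu mice, 4–6 weeks old, implanted subcutaneously in the right flank with HT-29 cells (2×10⁶/mL). Once tumours reached 200 mm³, mice randomised to groups (n = 6) and dosed orally once daily at 100 mg/kg for 18 days. Body weight monitored during treatment. Results given as mean ± SD.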

MKN-74 [24] = experiment: Induction of apoptosis in human MKN74 cells assessed as necrotic cells at 3 uM incubated for 72 hrs by Annexin-V-FITC/propidium iodide staining-based flow cytometric analysis (reference value: 6.29%); format: functional

Proto-oncogene tyrosine-protein kinase Src, sequence (P12931 2-536 limits assumed): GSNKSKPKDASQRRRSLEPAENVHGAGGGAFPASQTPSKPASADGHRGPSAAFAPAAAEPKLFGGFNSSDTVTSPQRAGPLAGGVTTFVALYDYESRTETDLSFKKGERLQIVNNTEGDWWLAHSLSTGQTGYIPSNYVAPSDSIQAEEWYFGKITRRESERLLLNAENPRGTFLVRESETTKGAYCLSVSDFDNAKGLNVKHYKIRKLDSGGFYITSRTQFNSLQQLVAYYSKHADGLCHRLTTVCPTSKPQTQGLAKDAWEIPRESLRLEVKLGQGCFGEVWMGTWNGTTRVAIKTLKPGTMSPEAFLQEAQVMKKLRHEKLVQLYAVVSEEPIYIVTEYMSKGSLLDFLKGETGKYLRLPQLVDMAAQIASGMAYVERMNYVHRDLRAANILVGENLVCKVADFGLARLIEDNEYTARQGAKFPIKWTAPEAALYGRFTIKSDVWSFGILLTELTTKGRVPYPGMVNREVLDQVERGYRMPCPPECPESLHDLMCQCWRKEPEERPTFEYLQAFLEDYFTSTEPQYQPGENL
Fibroblast growth factor receptor 1, sequence (P11362 whole entry, the tested form may be a part): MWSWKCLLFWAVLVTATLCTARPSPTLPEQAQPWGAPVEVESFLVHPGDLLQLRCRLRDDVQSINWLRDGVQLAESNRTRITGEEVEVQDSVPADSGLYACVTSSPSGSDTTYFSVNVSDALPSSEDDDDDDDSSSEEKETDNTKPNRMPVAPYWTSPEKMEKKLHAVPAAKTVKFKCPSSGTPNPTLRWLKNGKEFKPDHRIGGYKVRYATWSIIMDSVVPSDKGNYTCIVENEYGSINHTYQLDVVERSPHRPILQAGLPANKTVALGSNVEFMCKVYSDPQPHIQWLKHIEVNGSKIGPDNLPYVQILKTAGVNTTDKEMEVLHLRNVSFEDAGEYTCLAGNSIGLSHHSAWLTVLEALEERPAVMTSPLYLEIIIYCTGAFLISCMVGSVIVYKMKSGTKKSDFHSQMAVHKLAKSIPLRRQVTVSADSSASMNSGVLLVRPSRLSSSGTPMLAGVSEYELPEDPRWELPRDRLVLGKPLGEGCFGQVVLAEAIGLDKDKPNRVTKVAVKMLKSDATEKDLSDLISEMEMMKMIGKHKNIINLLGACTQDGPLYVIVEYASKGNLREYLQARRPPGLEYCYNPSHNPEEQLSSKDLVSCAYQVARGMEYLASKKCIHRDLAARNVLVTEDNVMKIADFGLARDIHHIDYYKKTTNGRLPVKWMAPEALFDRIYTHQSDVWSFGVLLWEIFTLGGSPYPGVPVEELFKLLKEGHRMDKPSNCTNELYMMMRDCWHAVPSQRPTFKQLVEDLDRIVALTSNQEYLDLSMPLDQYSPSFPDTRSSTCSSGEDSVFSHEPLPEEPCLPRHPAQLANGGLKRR
Tyrosine-protein kinase Lyn, sequence (P07948 whole entry): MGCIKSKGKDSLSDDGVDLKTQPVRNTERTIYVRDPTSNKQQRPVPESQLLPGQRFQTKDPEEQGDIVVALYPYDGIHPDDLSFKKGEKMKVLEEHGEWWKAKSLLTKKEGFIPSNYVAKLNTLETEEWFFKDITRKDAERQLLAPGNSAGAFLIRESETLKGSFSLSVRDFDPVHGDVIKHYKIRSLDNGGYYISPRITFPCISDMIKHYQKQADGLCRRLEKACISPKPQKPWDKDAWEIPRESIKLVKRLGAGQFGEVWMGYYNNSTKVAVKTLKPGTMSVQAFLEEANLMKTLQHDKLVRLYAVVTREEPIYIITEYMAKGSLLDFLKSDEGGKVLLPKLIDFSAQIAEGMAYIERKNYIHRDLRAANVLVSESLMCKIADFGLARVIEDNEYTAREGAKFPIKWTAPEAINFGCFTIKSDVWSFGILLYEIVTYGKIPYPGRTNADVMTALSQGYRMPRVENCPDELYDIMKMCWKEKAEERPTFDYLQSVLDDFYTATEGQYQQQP
Cyclin-dependent kinase 4, sequence (P11802 whole entry): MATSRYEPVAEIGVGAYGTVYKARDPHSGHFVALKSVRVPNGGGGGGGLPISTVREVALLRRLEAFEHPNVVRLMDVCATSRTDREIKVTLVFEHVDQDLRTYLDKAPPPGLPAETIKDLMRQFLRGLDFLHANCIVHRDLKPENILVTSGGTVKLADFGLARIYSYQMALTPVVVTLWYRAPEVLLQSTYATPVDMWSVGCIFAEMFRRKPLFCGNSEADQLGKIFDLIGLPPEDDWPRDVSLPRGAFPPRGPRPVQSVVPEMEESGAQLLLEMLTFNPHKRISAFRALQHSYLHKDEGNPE
Vascular endothelial growth factor receptor 2, sequence (P35968 whole entry, the tested form may be a part): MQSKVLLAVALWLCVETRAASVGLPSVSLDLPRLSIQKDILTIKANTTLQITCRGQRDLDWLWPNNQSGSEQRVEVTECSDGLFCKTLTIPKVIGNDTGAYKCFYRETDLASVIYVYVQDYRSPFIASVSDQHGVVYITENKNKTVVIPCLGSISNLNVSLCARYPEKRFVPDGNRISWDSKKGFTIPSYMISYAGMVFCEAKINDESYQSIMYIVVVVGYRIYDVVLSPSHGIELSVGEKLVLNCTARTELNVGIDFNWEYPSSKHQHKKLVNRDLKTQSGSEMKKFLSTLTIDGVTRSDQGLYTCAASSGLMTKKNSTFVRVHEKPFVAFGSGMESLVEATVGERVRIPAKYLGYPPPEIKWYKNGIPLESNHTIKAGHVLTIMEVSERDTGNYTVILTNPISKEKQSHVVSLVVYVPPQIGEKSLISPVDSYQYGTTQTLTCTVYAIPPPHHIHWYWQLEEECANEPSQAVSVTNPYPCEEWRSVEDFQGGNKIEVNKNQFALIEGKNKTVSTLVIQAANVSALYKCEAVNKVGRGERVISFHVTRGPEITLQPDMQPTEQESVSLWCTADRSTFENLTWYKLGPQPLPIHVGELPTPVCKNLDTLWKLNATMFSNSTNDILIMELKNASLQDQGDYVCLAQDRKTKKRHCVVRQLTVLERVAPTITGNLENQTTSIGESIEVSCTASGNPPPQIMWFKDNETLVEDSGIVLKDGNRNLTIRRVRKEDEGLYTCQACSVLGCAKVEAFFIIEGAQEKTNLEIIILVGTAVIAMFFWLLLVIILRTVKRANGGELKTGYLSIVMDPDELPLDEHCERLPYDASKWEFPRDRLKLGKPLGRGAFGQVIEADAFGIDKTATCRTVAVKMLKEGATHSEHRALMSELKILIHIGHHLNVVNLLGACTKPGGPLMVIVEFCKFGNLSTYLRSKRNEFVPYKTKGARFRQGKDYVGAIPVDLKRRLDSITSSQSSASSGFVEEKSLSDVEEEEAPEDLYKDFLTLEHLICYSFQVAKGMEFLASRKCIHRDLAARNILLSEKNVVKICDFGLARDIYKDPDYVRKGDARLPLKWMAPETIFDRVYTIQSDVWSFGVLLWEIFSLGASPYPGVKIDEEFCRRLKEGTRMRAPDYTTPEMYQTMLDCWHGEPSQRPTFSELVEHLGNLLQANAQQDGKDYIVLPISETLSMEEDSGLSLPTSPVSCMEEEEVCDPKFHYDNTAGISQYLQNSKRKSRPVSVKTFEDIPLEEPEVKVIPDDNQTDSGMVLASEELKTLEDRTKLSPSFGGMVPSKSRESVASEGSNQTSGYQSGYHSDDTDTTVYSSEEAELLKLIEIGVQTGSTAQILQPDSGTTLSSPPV

`COC(=O)c1ccc2c(c1)NC(=O)/C2=C(\Nc1ccc(-n2c(C)ccc2CN2CCN(C)CC2)cc1)c1ccccc1` showed a viability at 1 µM (MKN-74 [1]) of 62.9%, an IC50 [2] of 6.5 nM and an IC50 [3] of 23 nM. For the same compound, the IC50 [4] was 178 nM, the IC50 [5] was 16 nM and the IC50 [6] was > 1000 nM. For the same compound, the inhibition [7] was “inactive”, the inhibition [8] was “inactive” and the inhibition (HT-29 [9]) was “Active”. For the same compound, the inhibition at 1 µM (MKN-74 [10]) was 100%, the Activity (HT-29 [11]) was “Dose-dependent effect” and the Activity (HepG2 [12]) was “Dose-dependent effect”. It also gave an Activity (HT-29 [13]) of 1.52%, an Activity (HT-29 [14]) of 88.27% and an Activity (MKN-74 [15]) of 16.86%. It also gave an Activity (MKN-74 [16]) of 5.73%, an Activity (MKN-74 [17]) of 8.01% and an Activity (HepG2 [18]) of 4.64%. The Activity (HepG2 [19]) was 17.61%, the Activity (HUVEC) was 2.36% and the CLint scaled [20] was 82 mL/min/kg. For the same compound, the half-life [21] was 12.5 min, the inhibition in vivo at 100 mg/kg (HT-29 [22]) was 13.4% and the Activity [23] was “Non-Toxic”. For the same compound, the Activity (MKN-74 [24]) was 4.15%.
